14 compounds from ChEMBL document CHEMBL1139927, “A new class of nifuroxazide analogues: synthesis of 5-nitrothiophene derivatives with antimicrobial activity against multidrug-resistant Staphylococcus aureus” (2007) can be followed below.

Type in all cases: functional
The subject of assay [1] is Staphylococcus aureus. The experiment in a line: Antimicrobial activity against multidrug-resistant Staphylococcus aureus 3SP/R33 […] after 24 hrs. The conditions noted are these: 3SP/R33, 24 h. In short, it runs like this:
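MBC: 10 µL was taken from each tube that stayed clear in the broth dilution MIC test. Each aliquot was spread over the whole surface of a Müller–Hinton agar plate, and plates were incubated at 35 °C for 24 h to read bactericidal concentration.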

Assay [2] has as its system Staphylococcus aureus. The experiment in a line: Antimicrobial activity against multidrug-resistant Staphylococcus aureus 3SP/R33 after 18 hrs by serial dilution test. The conditions noted are these: 3SP/R33, 18 h. In short, it runs like this:
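Broth twofold macro-dilution in Tryptic Soy Broth. Inoculum came from fresh cultures grown on plate count agar for 18 h at 35 °C and was adjusted to McFarland no. 1. Compound stocks were made in DMSO (2–5% in assay), with ethanol as co-solvent, and diluted in TSB. Tubes were incubated at 35 °C for 18 h. MIC = lowest concentration giving no visible growth; run in quadruplicate.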

Assay [3] deals with Staphylococcus aureus. The experiment in a line: Antimicrobial activity against Staphylococcus aureus ATCC 25923 after 18 hrs by serial dilution test. The conditions noted are these: ATCC 25923, 18 h. In short, it runs like this:
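Twofold broth macro-dilution in Tryptic Soy Broth. Inoculum taken from fresh 18 h, 35 °C cultures on plate count agar and adjusted to McFarland no. 1. Compounds prepared as DMSO stocks and diluted in TSB, with ethanol as co-solvent and 2–5% DMSO in the assay. Tubes incubated at 35 °C for 18 h and read visually. MIC is the lowest concentration giving complete growth inhibition; run in quadruplicate.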

≈ marks a conversion by molar mass, not a printed value.

Usually MBC stands for the lowest tested concentration that kills the bacteria rather than only halting them. Higher therefore signals less potent killing. One may read the MIC as the lowest concentration found to suppress growth. Low readings indicate inhibition by little substance, high ones a need for much substance.

`O=C(N/N=C/c1ccc([N+](=O)[O-])s1)c1ccc(Cl)cc1` came in with an MBC against Staphylococcus aureus [1] of 2.18 µg/mL (≈ 7.04 µM). For the same compound, the MIC is 1.09 µg/mL (≈ 3.52 µM) in the assay with Staphylococcus aureus [2] and at most 5.52 µM in the assay with Staphylococcus aureus [3].
Compound `O=C(N/N=C/c1ccc([N+](=O)[O-])s1)c1ccccc1` returned an MBC in the assay on Staphylococcus aureus [1] of at least 125 µg/mL. Moreover, the MIC is 3.9 µg/mL (≈ 14.2 µM) against Staphylococcus aureus [2] and at most 16.7 µM against Staphylococcus aureus [3].
In the case of `C=Cc1ccc(C(=O)N/N=C/c2ccc([N+](=O)[O-])s2)cc1`, the MBC in the assay on Staphylococcus aureus [1] was above 54 µg/mL. The MIC was 3.38 µg/mL (≈ 11.2 µM) in the assay with Staphylococcus aureus [2] and at most 15.7 µM in the assay with Staphylococcus aureus [3].
`O=C(N/N=C/c1ccc([N+](=O)[O-])s1)c1ccc(Cl)c(Cl)c1` showed an MBC in the assay on Staphylococcus aureus [1] of 0.63 µg/mL (≈ 1.83 µM). Moreover, the MIC against Staphylococcus aureus [2] is 0.63 µg/mL (≈ 1.83 µM); against Staphylococcus aureus [3], at most 2.21 µM.
For the compound `CCCCOc1ccc(C(=O)N/N=C/c2ccc([N+](=O)[O-])s2)cc1`, the MBC in the assay with Staphylococcus aureus [1] was above 41.2 µg/mL. In addition, the MIC against Staphylococcus aureus [2] was 10.3 µg/mL (≈ 29.7 µM); with Staphylococcus aureus [3], at most 35.4 µM.
The corresponding values for `O=C(N/N=C/c1ccc([N+](=O)[O-])s1)c1ccc(I)cc1` are above 88.8 µg/mL, 5.55 µg/mL (≈ 13.8 µM) and at most 14 µM.
The corresponding values for `O=C(N/N=C/c1ccc([N+](=O)[O-])s1)c1ccc(Br)cc1` are 0.63 µg/mL (≈ 1.78 µM), 0.63 µg/mL (≈ 1.78 µM) and at most 2.12 µM.
In the same order, the values of `CC(C)c1ccc(C(=O)N/N=C/c2ccc([N+](=O)[O-])s2)cc1` are above 40.2 µg/mL, 5.02 µg/mL (≈ 15.8 µM) and at most 28.6 µM.
Regarding `CCCOc1ccc(C(=O)N/N=C/c2ccc([N+](=O)[O-])s2)cc1`, in the assay with Staphylococcus aureus [3], the MIC is at most 24.3 µM.
For `CCc1ccc(C(=O)N/N=C/c2ccc([N+](=O)[O-])s2)cc1`, in the assay with Staphylococcus aureus [1], the MBC is above 92.8 µg/mL. In addition, the MIC in the assay with Staphylococcus aureus [2] was 5.8 µg/mL (≈ 19.1 µM); with Staphylococcus aureus [3], at most 22.2 µM.
As for `CCCCc1ccc(C(=O)N/N=C/c2ccc([N+](=O)[O-])s2)cc1`, the MBC against Staphylococcus aureus [1] is above 50.8 µg/mL. The results for the minimum inhibitory concentration (MIC) in the assay on Staphylococcus aureus [2] and in the assay with Staphylococcus aureus [3] were 12.7 µg/mL (≈ 38.3 µM) and at most 40.7 µM, respectively.
In the case of `CCCCNc1ccc(C(=O)N/N=C/c2ccc([N+](=O)[O-])s2)cc1`, in the assay with Staphylococcus aureus [1], the MBC was above 49.8 µg/mL. Also, the MIC was 6.22 µg/mL (≈ 18 µM) in the assay on Staphylococcus aureus [2] and at most 22.4 µM with Staphylococcus aureus [3].
The corresponding values for `CC(=O)c1ccc(C(=O)N/N=C/c2ccc([N+](=O)[O-])s2)cc1` are 0.22 µg/mL (≈ 0.693 µM), 0.11 µg/mL (≈ 0.347 µM) and at most 0.44 µM.
The corresponding values for `CCCc1ccc(C(=O)N/N=C/c2ccc([N+](=O)[O-])s2)cc1` are above 29 µg/mL, 7.25 µg/mL (≈ 22.8 µM) and at most 36.5 µM.
